Assay results published in ChEMBL document CHEMBL1157608, “The discovery of 4-{1-[({2,5-dimethyl-4-[4-(trifluoromethyl)benzyl]-3-thienyl}carbonyl)amino]cyclopropyl}benzoic acid (MK-2894), a potent and selective prostaglandin E2 subtype 4 receptor antagonist” (J Med Chem, 2010).

Legend:
[1] = target: Prostaglandin E2 receptor EP2 subtype (Homo sapiens, UniProt P43116); assay: Displacement of [3H]PGE2 from human EP2 receptor expressed in HEK293-EBNA cells by scintillation counting; format: cell-based
Procedure, shortened: (§1)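 Radioligand binding on membranes from HEK 293(EBNA) clonal lines overexpressing each prostanoid receptor, using the respective 3H-prostaglandin or thromboxane ligand; EP4 binding also run with 10% human serum; Ki as means of at least three experiments (rEP2, rEP3 n = 1).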

[2] = target: T1, Prostaglandin D2 receptor (Homo sapiens, UniProt Q13258); assay: Displacement of [3H]PGD2 from human DP1 receptor expressed in HEK293-EBNA cells by scintillation counting; format: cell-based; procedure, shortened: as §1
T1 sequence (Q13258 whole entry): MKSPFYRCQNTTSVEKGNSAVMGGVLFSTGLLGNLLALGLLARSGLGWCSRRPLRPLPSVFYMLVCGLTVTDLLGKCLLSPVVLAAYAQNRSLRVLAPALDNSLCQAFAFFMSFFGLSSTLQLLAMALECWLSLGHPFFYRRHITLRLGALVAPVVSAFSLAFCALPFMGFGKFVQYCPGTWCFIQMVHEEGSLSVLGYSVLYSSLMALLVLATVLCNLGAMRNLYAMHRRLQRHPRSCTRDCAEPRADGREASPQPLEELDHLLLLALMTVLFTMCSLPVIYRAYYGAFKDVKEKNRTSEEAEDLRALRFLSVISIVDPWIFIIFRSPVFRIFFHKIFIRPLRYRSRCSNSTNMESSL

Prostacyclin receptor = Prostacyclin receptor (Homo sapiens, UniProt P43119); assay: Displacement of [3H]iloprost from human IP receptor expressed in HEK293-EBNA cells by scintillation counting; format: cell-based; procedure, shortened: as §1
[3] = target: T2, Prostaglandin E2 receptor EP4 subtype (Homo sapiens, UniProt P35408); assay: Antagonist activity at human EP4 receptor expressed in HEK293 cells assessed as inhibition of PGE2-induced cAMP accumulation by scintillation proximity assay; format: functional, cell-based
Procedure, shortened: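 HEK 293 cells; inhibition of PGE2-induced cAMP accumulation measured, with and without 10% human serum; means of at least three experiments.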

[4] = target: T2, Prostaglandin E2 receptor EP4 subtype; assay: Displacement of [3H]PGE2 from human EP4 receptor expressed in HEK293-EBNA cells by scintillation counting in presence of 10% human serum; format: cell-based
Procedure, shortened: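 Radioligand binding on membranes from HEK 293(EBNA) clonal cells overexpressing human EP4, [3H]PGE2 as tracer, run with 10% human serum added to assess serum protein binding; Ki values are means of at least three experiments.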

[5] = target: Prostaglandin E2 receptor EP4 subtype (Rattus norvegicus, UniProt P43114); assay: Displacement of [3H]PGE2 from rat EP4 receptor expressed in HEK293-EBNA cells by scintillation counting; format: cell-based; procedure, shortened: as §1
[6] = target: Prostaglandin E2 receptor EP2 subtype (Rattus norvegicus, UniProt Q62928); assay: Displacement of [3H]PGE2 from rat EP2 receptor expressed in HEK293-EBNA cells by scintillation counting; format: cell-based; procedure, shortened: as §1
[7] = target: T3, Prostaglandin E2 receptor EP3 subtype (Rattus norvegicus, UniProt P34980); assay: Displacement of [3H]PGE2 from rat EP3 receptor expressed in HEK293-EBNA cells by scintillation counting; format: cell-based; procedure, shortened: as §1
T3 sequence (P34980 whole entry): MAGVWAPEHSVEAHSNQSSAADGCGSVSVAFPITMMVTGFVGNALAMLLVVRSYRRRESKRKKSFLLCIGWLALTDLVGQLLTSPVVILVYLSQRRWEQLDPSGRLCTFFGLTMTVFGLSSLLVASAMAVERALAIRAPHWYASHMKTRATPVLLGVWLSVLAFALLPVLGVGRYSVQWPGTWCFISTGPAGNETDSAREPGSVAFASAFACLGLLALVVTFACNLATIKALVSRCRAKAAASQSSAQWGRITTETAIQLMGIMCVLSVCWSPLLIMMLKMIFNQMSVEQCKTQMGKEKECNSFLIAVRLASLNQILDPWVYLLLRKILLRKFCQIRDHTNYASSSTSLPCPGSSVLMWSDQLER

Rattus norvegicus [8] = assay: Analgesic activity in po dosed Sprague-Dawley rat assessed as inhibition of carrageenan-induced mechanical hyperalgesia relative to control; format: functional
Procedure, shortened: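 SD rats given subplantar carrageenan; compound dosed orally as a single dose; mechanical hyperalgesia read at 3 h post carrageenan, 1 h post dose; inhibition expressed vs vehicle control; n = 10-20/group; 1-way ANOVA/Dunnett's.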

Rattus norvegicus [9] = assay: Plasma concentration in complete Freund's adjuvant-induced Sprague-Dawley rat inflammatory pain model at 0.1 mg/kg/day, po; format: ADME, organism-based; set-up: route oral; settings: in vivo
Procedure, shortened: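 Adjuvant-induced arthritis in rats: CFA injected into primary paw on day 0; oral dosing in 0.5% methocel once daily for 9 days starting day 9; secondary paw swelling measured; plasma levels taken 24 h after final dose; n = 7/group; 1-way ANOVA/Dunnett's vs vehicle.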

Rattus norvegicus [10] = assay: Gastrointestinal toxicity in Sprague-Dawley rat assessed as urinary excretion of 51Cr-EDTA at 3 to 30 mg/kg/day, po once daily for 5 days; format: organism-based, Urine; set-up: route oral; settings: in vivo, 120 h
Procedure, shortened: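 Male SD rats dosed orally once daily in 0.5% methocel (3, 10, 30 mg/kg for 5 days, or 5 mg/kg for 3 days); single oral 51Cr-EDTA given on day 4 or day 2 respectively; urinary 51Cr excretion as GI permeability index; n = 5/group treated, 4 vehicle; 1-way ANOVA/Dunnett's.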

[11] = Half life in Sprague-Dawley rat at 5 mg/kg, iv; format: ADME, organism-based; set-up: dose 5 mg/kg, route intravenous; settings: in vivo
Procedure, shortened: (§2)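 Overnight-fasted animals dosed po in 0.5% methocel or iv in 60% PEG 200; plasma from serial blood samples stored at -10 °C, protein-precipitated with equal volume acetonitrile/0.1% formic acid, analysed by LC/MS/MS with internal standard against spiked blank-plasma standards; Cmax from po data, half-life from iv data.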

[12] = Half life in C57BL/6 mouse at 5 mg/kg, iv; format: ADME, organism-based; set-up: dose 5 mg/kg, route intravenous; settings: in vivo; procedure, shortened: as §2
[13] = Plasma clearance in C57BL/6 mouse at 20 mg/kg, po and 5 mg/kg, iv; format: ADME, organism-based; procedure, shortened: as §2
[14] = Cmax in Beagle dog at 5 mg/kg, po; format: ADME, organism-based, Canis lupus familiaris; set-up: dose 5 mg/kg, route oral; settings: in vivo; procedure, shortened: as §2
[15] = Half life in Beagle dog at 1 mg/kg, iv; format: ADME, organism-based, Canis lupus familiaris; set-up: dose 1 mg/kg, route intravenous; settings: in vivo; procedure, shortened: as §2
[16] = Plasma clearance in Beagle dog at 5 mg/kg, po and 1 mg/kg, iv; format: ADME, organism-based, Canis lupus familiaris; procedure, shortened: as §2
[17] = Cmax bioavailability in cynomolgus monkey at 5 mg/kg, po; format: ADME, organism-based, Macaca fascicularis; set-up: dose 5 mg/kg, route oral; settings: in vivo; procedure, shortened: as §2
Cynomolgus monkey [18] = assay: Half life bioavailability in cynomolgus monkey at 1 mg/kg, iv; format: ADME, organism-based, Macaca fascicularis; settings: in vivo; procedure, shortened: as §2
Cynomolgus monkey [19] = assay: Volume of distribution at steady state in cynomolgus monkey at 5 mg/kg, po and 1 mg/kg, iv; format: ADME, organism-based, Macaca fascicularis; settings: in vivo; procedure, shortened: as §2

T2 sequence (P35408 whole entry): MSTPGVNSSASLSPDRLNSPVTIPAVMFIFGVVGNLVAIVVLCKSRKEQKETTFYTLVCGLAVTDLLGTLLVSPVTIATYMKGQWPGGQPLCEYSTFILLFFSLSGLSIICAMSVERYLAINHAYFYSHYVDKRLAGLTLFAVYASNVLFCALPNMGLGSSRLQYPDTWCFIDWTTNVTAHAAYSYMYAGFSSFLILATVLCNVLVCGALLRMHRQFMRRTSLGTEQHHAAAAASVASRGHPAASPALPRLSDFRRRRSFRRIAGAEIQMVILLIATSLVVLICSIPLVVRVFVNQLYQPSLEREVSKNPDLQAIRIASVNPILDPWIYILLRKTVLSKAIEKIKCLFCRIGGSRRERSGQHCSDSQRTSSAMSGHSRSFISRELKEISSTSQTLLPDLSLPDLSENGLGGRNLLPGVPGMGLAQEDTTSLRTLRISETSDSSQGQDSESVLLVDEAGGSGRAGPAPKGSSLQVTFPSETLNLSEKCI
Chain of Prostaglandin E2 receptor EP4 subtype (Rattus norvegicus, UniProt P43114) (P43114 whole entry): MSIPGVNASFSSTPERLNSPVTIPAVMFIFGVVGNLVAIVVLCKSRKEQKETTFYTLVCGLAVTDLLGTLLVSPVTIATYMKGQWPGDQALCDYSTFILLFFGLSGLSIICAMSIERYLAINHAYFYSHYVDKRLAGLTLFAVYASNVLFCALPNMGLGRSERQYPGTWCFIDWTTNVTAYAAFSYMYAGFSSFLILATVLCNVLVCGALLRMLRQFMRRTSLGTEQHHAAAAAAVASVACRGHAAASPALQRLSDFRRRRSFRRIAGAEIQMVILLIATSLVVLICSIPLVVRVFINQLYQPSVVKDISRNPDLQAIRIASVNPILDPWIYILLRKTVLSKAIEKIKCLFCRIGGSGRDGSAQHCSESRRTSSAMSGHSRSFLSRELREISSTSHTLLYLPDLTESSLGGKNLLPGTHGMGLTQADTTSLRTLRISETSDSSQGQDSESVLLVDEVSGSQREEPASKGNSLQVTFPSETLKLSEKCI
Chain of Prostacyclin receptor (P43119 whole entry): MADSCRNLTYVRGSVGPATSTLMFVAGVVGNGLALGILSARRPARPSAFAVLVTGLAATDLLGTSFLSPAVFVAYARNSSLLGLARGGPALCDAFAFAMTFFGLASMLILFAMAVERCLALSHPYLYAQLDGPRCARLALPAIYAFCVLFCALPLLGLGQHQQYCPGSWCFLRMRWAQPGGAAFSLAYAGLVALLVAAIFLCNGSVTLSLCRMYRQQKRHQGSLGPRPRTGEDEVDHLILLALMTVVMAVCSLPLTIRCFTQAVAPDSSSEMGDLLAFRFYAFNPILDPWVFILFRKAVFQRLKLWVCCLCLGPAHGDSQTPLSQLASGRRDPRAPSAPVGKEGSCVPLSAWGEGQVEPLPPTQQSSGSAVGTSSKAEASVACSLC
Chain of Prostaglandin E2 receptor EP2 subtype (Rattus norvegicus, UniProt Q62928) (Q62928 whole entry): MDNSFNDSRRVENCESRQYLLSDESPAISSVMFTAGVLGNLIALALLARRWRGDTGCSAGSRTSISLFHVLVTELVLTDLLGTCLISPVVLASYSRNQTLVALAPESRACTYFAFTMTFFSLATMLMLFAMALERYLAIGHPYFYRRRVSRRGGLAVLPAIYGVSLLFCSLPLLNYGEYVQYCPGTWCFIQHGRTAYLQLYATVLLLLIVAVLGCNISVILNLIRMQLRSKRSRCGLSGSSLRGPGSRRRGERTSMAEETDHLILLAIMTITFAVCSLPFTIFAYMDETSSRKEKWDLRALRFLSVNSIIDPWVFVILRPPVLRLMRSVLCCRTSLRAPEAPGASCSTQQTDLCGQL
Chain of Prostaglandin E2 receptor EP2 subtype (Homo sapiens, UniProt P43116) (P43116 whole entry): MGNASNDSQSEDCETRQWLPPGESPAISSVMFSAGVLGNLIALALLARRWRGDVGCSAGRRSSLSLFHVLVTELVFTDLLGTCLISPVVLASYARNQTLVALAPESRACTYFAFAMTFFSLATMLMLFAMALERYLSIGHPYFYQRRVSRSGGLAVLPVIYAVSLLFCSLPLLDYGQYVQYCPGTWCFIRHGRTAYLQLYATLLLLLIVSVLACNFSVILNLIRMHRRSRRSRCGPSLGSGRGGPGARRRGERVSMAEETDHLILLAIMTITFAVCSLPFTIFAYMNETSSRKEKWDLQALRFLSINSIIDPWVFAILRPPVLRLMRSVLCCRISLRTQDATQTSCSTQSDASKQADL

Ki [1]: 5.9 µM | Ki [2]: > 3.9 µM | Ki (Prostacyclin receptor): > 22 µM | IC50 [3]: 0.0025 µM | Ki [4]: 0.00097 µM | Ki [5]: 0.0007 µM | Ki [6]: 7.2 µM | Ki [7]: 3.3 µM | concentration (Rattus norvegicus [9]): 4 nM | half-life [11]: 4.5 h | half-life [12]: 15 h | clearance [13]: 23 mL/min/kg | Cmax [14]: 3300 nM | half-life [15]: 8.8 h | clearance [16]: 3.2 mL/min/kg | Cmax [17]: 50 nM | t1/2 (Cynomolgus monkey [18]): 19 h | Vdss (Cynomolgus monkey [19]): 7.9 L/kg
Structure (SMILES): Cc1sc(C)c(C(=O)NC2(c3ccc(C(=O)O)cc3)CC2)c1Cc1ccc(C(F)(F)F)cc1
inhibition (INH) (Rattus norvegicus [8]): 60% | Activity (Rattus norvegicus [10]): Non-toxic
